Results gathered from unrelated publications.
Organism: Severe acute respiratory syndrome coronavirus 2

CCC(CC)COC(=O)[C@H](C)N[P@](=O)(OC[C@H]1O[C@@](C#N)(c2ccc3c(N)ncnn23)[C@H](O)[C@@H]1O)Oc1ccccc1 — EC90 (viral replication, inhibitor, qPCR; Vero C1008; 48 h): 7.05 µM
O=C(Nc1ccccc1F)c1cc2c(=O)n3ccccc3nc2n1Cc1ccccc1 — inhibition (viral replication; Vero; 10 nM): 50.8%
CN(CCCN1c2ccccc2CCc2ccccc21)CC(=O)c1ccc(Cl)cc1 — IC50 (viral replication, inhibitor; A549-ACE2): 7.76 µM
O=C(/C=C/c1ccc(O)c(O)c1/C=C/c1ccc(O)c(O)c1)O[C@H](Cc1ccc(O)c(O)c1)C(=O)O — inhibition (cytopathic effect, inhibitor; Vero C1008; 1.562 µM): 0%
CC(C)/N=c1\cc2n(-c3ccc(Cl)cc3)c3ccccc3nc-2cc1Nc1ccc(Cl)cc1 — IC50 (viral replication, inhibitor; Huh-7): 0.085 µM
CCCCCCCCCCCCCCCCCCOC[C@H](COP(=O)(O)OC[C@H]1O[C@@](C#N)(c2ccc3c(N)ncnn23)[C@H](O)[C@@H]1O)OCc1ccccc1 — EC50 (viral replication, inhibitor, qPCR; Vero C1008): 0.14 µM
CC(CN1c2ccccc2Sc2ccccc21)N(C)C (stereo not shown) — IC50 (viral replication; Vero C1008): 3.16 µM
OC(CNCC(O)C1CCc2cc(F)ccc2O1)C1CCc2cc(F)ccc2O1 (stereo not shown) — IC50 (viral replication, inhibitor; Huh-7): > 2 µM
CCOC(=O)c1[nH]c2cc(OC)c(OC)cc2c1CCN1CCN(c2ccccc2)CC1 — inhibition (viral replication, inhibitor; Vero C1008; 1 µM): 52.8%
Cn1c(C(=O)Nc2ccc(Cl)cc2)cc2c(=O)n3ccccc3nc21 — inhibition (viral replication; Vero; 1 nM): 5.41%
Cc1cc2c(cc1C(=O)Oc1ccc(C(=O)O)cc1)C(C)(C)CCC2(C)C — inhibition (viral replication, inhibitor; Vero C1008; 1 µM): 49.8%
Cc1cc(NC(=O)c2cc3c(=O)n4cccc(C)c4nc3n2C)ccc1Br — inhibition (viral replication; Vero; 10 µM): 91.9%
c1ccc([C@H]2CN3CCSC3=N2)cc1 — IC50 (viral replication, inhibitor; Huh-7): > 2 µM
CN1CCN(C2=Nc3ccccc3Oc3ccc(Cl)cc32)CC1 — IC50 (viral replication, inhibitor; Vero C1008): 11.5 µM
Cn1cnc(Cn2c(=O)[nH]/c(=N\c3cc4cn(C)nc4cc3Cl)n(Cc3cc(F)c(F)cc3F)c2=O)n1 — EC50 (viral replication, inhibitor, qPCR; 48 h): 0.023 µM
O=C(O[C@@H]1Cc2c(O)cc(O)cc2O[C@@H]1c1cc(O)c(O)c(O)c1)c1cc(O)c(O)c(O)c1 — inhibition (cytopathic effect; Vero C1008; 1.562 µM): 0%
CCC(CC)COC(=O)[C@H](C)N[P@](=O)(OC[C@H]1O[C@@](C#N)(c2ccc3c(N)ncnn23)[C@H](O)[C@@H]1O)Oc1ccccc1 — EC50 (viral replication, inhibitor; Vero C1008): < 100 µM
N#Cc1ccc2[nH]cc(CCCCN3CCN(c4ccc5oc(C(=N)Cl)cc5c4)CC3)c2c1 — IC50 (viral replication, inhibitor; Huh-7): > 2 µM
CCOC(=O)c1ncc2[nH]c3cccc(OC(C)C)c3c2c1C — inhibition (viral replication, inhibitor; Vero C1008; 1 µM): 40.6%
CC(C)=CCc1c(O)ccc(C(=O)/C=C/c2ccc(O)cc2)c1O — inhibition (cytopathic effect; Vero C1008; 6.25 µM): 0%
Cc1cccn2c(=O)c3cc(C(=O)Nc4ccc(N(C)C)cc4)n(C)c3nc12 — inhibition (viral replication; Vero; 10 nM): 7.3%
CCCN(CCC)CCc1ccc(OC)c(OCCc2ccccc2)c1 — IC50 (viral replication, inhibitor; A549-ACE2): 1.41 µM
C=C[C@@](C)(/C=C/c1ccc(O)cc1)CCC=C(C)C — inhibition (cytopathic effect; Vero C1008; 25 µM): 0%
CN(C)CCC=C1c2ccccc2CCc2ccccc21 — IC50 (viral replication; Vero C1008): 2.82 µM
[2H]C([2H])(c1cc(F)c(F)cc1F)n1c(=O)n(Cc2ncn(C)n2)c(=O)[nH]/c1=N\c1cc2cn(C)nc2cc1Cl — EC50 (viral replication, inhibitor, qPCR; 48 h): 0.024 µM
CCC(C)(C)C(=O)O[C@H]1C[C@@H](C)C=C2C=C[C@H](C)[C@H](CC[C@@H]3C[C@@H](O)CC(=O)O3)[C@H]21 — IC50 (viral replication, inhibitor; Huh-7): > 2 µM
CN(C)CCCN1c2ccccc2Sc2ccc(Cl)cc21 — IC50 (viral replication; Vero C1008): 0.282 µM
CC(/C=C/C=C(\C)c1cc(C(C)(C)C)cc(C(C)(C)C)c1)=C\C(=O)O — inhibition (viral replication, inhibitor; Vero C1008; 1 µM): 61.6%
Fc1ccc(C(OCCN2CCN(CCCc3ccccc3)CC2)c2ccc(F)cc2)cc1 — IC50 (viral replication, inhibitor; A549-ACE2): 6.03 µM
Cn1c(C(=O)Nc2ccc3c(c2)OCCO3)cc2c(=O)n3ccccc3nc21 — inhibition (viral replication; Vero; 0.1 µM): 37.7%
O=C(O)c1c(Nc2cccc(F)c2)[nH]c2cc(Cl)ccc2c1=O — EC50 (viral entry, inhibitor; NCI-H1299; pseudovirus): 0.69 µM
CCCCCCCCCCCCCCCCOCCCOP(=O)(O)OC[C@H]1O[C@@](C#N)(c2ccc3c(N)ncnn23)[C@H](O)[C@@H]1O — EC50 (viral replication, inhibitor, qPCR; Vero C1008): 0.63 µM
COc1ccc(C[C@@H]2c3cc(Oc4cc(C[C@@H]5c6cc(O)c(OC)cc6CCN5C)ccc4O)c(OC)cc3CCN2C)cc1 — inhibition (cytopathic effect, inhibitor; Vero C1008; 50 µM): 66.7%
CCCN(CCC)c1cc(C)nc2c(-c3cnc(N(C)C)cc3C)c(C)nn12 — inhibition (viral replication, inhibitor; Vero C1008; 1 µM): 60%
CCC(CC)COC(=O)[C@H](C)N[P@](=O)(OC[C@H]1O[C@@](C#N)(c2ccc3c(N)ncnn23)[C@H](O)[C@@H]1O)Oc1ccccc1 — inhibition (viral replication; Vero; 10 nM): 53.8%
COc1ccc(CCN(C)CCCC(C#N)(c2ccc(OC)c(OC)c2)C(C)C)cc1OC (stereo not shown) — IC50 (viral replication, inhibitor; Huh-7): 0.534 µM
N#C[C@@]1(c2ccc3c(N)ncnn23)O[C@H](CO)[C@@H](O)[C@H]1O — EC90 (viral replication, inhibitor, qPCR; Vero C1008; 48 h): 0.77 µM
Cc1cccc(CN2CCN(C(c3ccccc3)c3ccc(Cl)cc3)CC2)c1 (stereo not shown) — IC50 (viral replication; Vero C1008): 1.35 µM
Cc1cc(C)c(N(C)CC(=O)Nc2nc(-c3ccccn3)c[nH]2)c(C)c1 — inhibition (viral replication, inhibitor; Vero C1008; 1 µM): 50.7%
CCCCCCCCCCCCCCCCCCOCCOP(=O)(O)OC[C@H]1O[C@@](C#N)(c2ccc3c(N)ncnn23)[C@H](O)[C@@H]1O — EC90 (viral replication, inhibitor, qPCR; Vero C1008; 48 h): 0.33 µM
